Reference: ChEMBL document CHEMBL1125318, “4-substituted thiophene- and furan-2-sulfonamides as topical carbonic anhydrase inhibitors” (J Med Chem, 1992)
“And” between values parts separate entries of the source, which are not always exact repeats. Equal entries are not always repeated. The source made the active and inactive calls. The calls are words filed in the database; no cut-off is given here.

How the values were obtained:
Oryctolagus cuniculus [1] = assay: Ability to penetrate the albino rabbit eye and to inhibit the target enzyme in an homogenate of the iris-ciliary body at 1 hr postdosing, ex vivo when dosed in 0.5% aqueousi (hydroxymethyl) cellulose.; assay type: functional
Summary of the method: (§1)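 Albino rabbits received one 50 μL drop of test suspension topically; 1 h after dosing the iris-ciliary body was homogenized and its carbonic anhydrase activity measured ex vivo. Screening used 0.5%, with lower concentrations for some compounds. Reference suspensions were given as 0.1% in 0.5% aqueous (hydroxyethyl)cellulose.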

Carbonic anhydrase 2 [2] = target: T1, Carbonic anhydrase 2 (Homo sapiens, UniProt P00918); assay: Inhibition of human carbonic anhydrase II; details: read-out: I50
Summary of the method: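 CA II was affinity-purified from human erythrocytes. CO2 hydration was assayed by pH stat in 0.02 M Tris chloride, pH 8.6, at 2 °C with CO2–air (5:95) bubbled at 150 mL/min. The 0.025 N NaOH volume needed to hold pH 8.3 over 3 min was recorded, with inhibitor added before enzyme. I50 was read from semilog plots of % inhibition versus log concentration.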

Oryctolagus cuniculus [3] = assay: Ability to penetrate the albino rabbit eye and to inhibit the target enzyme in an homogenate of the iris-ciliary body at 1 hr postdosing, ex vivo when dosed in 0.1% aqueousi (hydroxymethyl) cellulose.; assay type: functional; summary of the method: as §1
Carbonic anhydrase 2 [4] = target: T1, Carbonic anhydrase 2; assay: Compound was tested in vitro for binding affinity against human carbonic anhydrase II; (ki*10e-9)
Summary of the method: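 Fluorescence competition against dansylamide used purified human erythrocyte CA II (1×10^-7 M) and dansylamide (2×10^-6 M) in pH 7.4, 0.1 ionic strength phosphate buffer at 37 °C. Excitation was 280 nm and emission 460 nm, with stepwise addition of test compound in buffer.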

[5] = Solubility measured in water; assay type: physicochemical; details: read-out: S
Summary of the method: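 Solubility was measured in water at 25 °C.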

[6] = Partition coefficient (logD7.4); assay type: physicochemical; details: octanol/water, pH 7.4
Summary of the method: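 Compound was equilibrated between 1-octanol and 0.1 ionic strength pH 7.4 phosphate buffer; each phase was quantified by UV spectrophotometry.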

Oryctolagus cuniculus [7] = organism: Oryctolagus cuniculus; assay: Maximum Intraocular pressure reduction in alpha-CT rabbits at the dose (as a 50 microL drop of suspension in 0.5% aqueous cellulose); assay type: functional
Summary of the method: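 α-Chymotrypsinized rabbits received a 50 μL topical drop of test suspension. IOP was read before dosing and at 0.5, 1, 2, 3, 4 and 5 h after. The value is the maximum fall from the pre-dose reading. Parallel control groups got a drop of 0.5% aqueous (hydroxyethyl)cellulose.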

[8] = Solubility (pH 7.4, 25 degree C); assay type: physicochemical; details: buffer, read-out: S
[9] = Ionization constant (pKa); assay type: physicochemical
Summary of the method: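 The half-neutralization point was found by titration with 0.5 N NaOH and 0.5 N HCl in 30% EtOH–H2O using a glass electrode.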

[10] = Aqueous solubility (25 degree C); assay type: physicochemical; details: read-out: S

Row | IC50 (Carbonic anhydrase 2 [2]) [nM] | Ki (Carbonic anhydrase 2 [4]) | solubility [5] [µg/mL] | logD [6] | solubility [8] [µg/mL] | pKa [9] | solubility [10] [µg/mL] | SMILES | Inhibition (Oryctolagus cuniculus [1]) | Inhibition (Oryctolagus cuniculus [3]) [%] | Max IOP reduction (Oryctolagus cuniculus [7])
1 | 13 | 14.5 nM | – | – | – | – | – | CC(C)CNCc1cccc(C(=O)c2csc(S(N)(=O)=O)c2)c1.Cl | 68% | – | –
2 | 22 | – | – | – | – | – | – | CC(C)NCc1cccc(S(=O)(=O)c2csc(S(N)(=O)=O)c2)c1.Cl | 71% | – | –
3 | 13 | 6.5 nM | – | – | – | – | – | CC(C)CNCc1ccc(S(=O)(=O)c2csc(S(N)(=O)=O)c2)cc1.Cl | 87% | 63 | –
4 | 18 | 21.1 nM | – | – | – | – | – | CC(C)CNCc1ccccc1S(=O)(=O)c1csc(S(N)(=O)=O)c1.Cl | 62% | 47 | –
5 | 36 | – | – | -0.143 | – | 9.3 | 4500 | CC(C)(C)NCc1ccc(S(=O)(=O)c2csc(S(N)(=O)=O)c2)cc1.Cl | 61% | – | –
6 | 16 | – | – | – | – | – | – | CCN(CC)Cc1ccc(S(=O)(=O)c2csc(S(N)(=O)=O)c2)cc1O.Cl | 84% | – | –
7 | 9 | – | – | – | – | – | – | CC(C)CCNCc1cccc(C(=O)c2csc(S(N)(=O)=O)c2)c1.Cl | 82% | – | –
8 | 14 | – | – | – | – | – | – | CC(C)CNCc1ccc(S(=O)(=O)c2csc(S(N)(=O)=O)c2)cc1O | – | – | –
9 | 15 | – | – | – | – | – | – | Cl.NS(=O)(=O)c1cc(S(=O)(=O)c2ccccc2CNCc2ccccn2)cs1 | 88% | 88 | -6.5 mmHg
10 | 9 | – | – | – | – | – | – | CN(C)Cc1cc(S(=O)(=O)c2csc(S(N)(=O)=O)c2)ccc1O.Cl | 57% | 40 | –
11 | 5 | 8 nM | – | – | – | 9.2 | – | NS(=O)(=O)c1cc(S(=O)(=O)c2ccc(O)cc2)cs1 | 82% | – | –
12 | 2.1 | – | – | – | – | – | – | NS(=O)(=O)c1cc(S(=O)(=O)c2cccc(O)c2)cs1 | 86% | – | –
13 | 45 | – | – | – | – | 8.78 | – | COc1ccc(S(=O)(=O)c2csc(S(N)(=O)=O)c2)cc1 | 68% | – | –
14 | 5 | – | – | – | – | – | – | CC(C)CN(C)Cc1cc(S(=O)(=O)c2csc(S(N)(=O)=O)c2)ccc1O.Cl | 90% | 26 | –
15 | 7.6 | 1.43 nM | – | 0.978 | 850 | 8.84 | – | Cl.NS(=O)(=O)c1cc(S(=O)(=O)c2ccc(CN3CCOCC3)cc2)cs1 | 83% | – | –
16 | 8 | – | – | – | – | – | – | Cl.NS(=O)(=O)c1cc(S(=O)(=O)c2ccc(CNCc3ccccn3)cc2)cs1 | 92% | 75 | –
17 | 23 | – | – | 1.13 | – | 8.8 | > 64000 | CN1CCN(Cc2ccccc2S(=O)(=O)c2csc(S(N)(=O)=O)c2)CC1.Cl | 77% | 65 | -2.7 mmHg
18 | 9 | – | – | – | – | – | – | CCN(CC)Cc1cc(S(=O)(=O)c2csc(S(N)(=O)=O)c2)ccc1O.Cl | 71% | – | –
19 | 12 | – | – | – | – | – | – | CC(C)CNCc1cccc(S(=O)(=O)c2csc(S(N)(=O)=O)c2)c1.Cl | 84% | – | –
20 | 29 | – | – | – | – | – | – | CCCCNCc1ccc(S(=O)(=O)c2csc(S(N)(=O)=O)c2)cc1.Cl | 87% | 48 | –
21 | 3.2 | – | – | – | – | – | – | Cc1ccc(S(=O)(=O)c2csc(S(N)(=O)=O)c2)cc1 | 86% | – | –
22 | 26 | – | – | 0.477 | – | 9.05 | 20000 | CCC(C)NCc1cccc(S(=O)(=O)c2csc(S(N)(=O)=O)c2)c1.Cl (stereo not given) | 72% | – | -2.3 mmHg

More lines, now with the values behind:

Row | SMILES | IC50 (Carbonic anhydrase 2 [2]) [nM] | Ki (Carbonic anhydrase 2 [4]) | solubility [5] [µg/mL] | logD [6] | solubility [8] [µg/mL] | pKa [9] | solubility [10] [µg/mL] | Inhibition (Oryctolagus cuniculus [1]) | Inhibition (Oryctolagus cuniculus [3]) [%] | Max IOP reduction (Oryctolagus cuniculus [7])
23 | NS(=O)(=O)c1cc(S(=O)(=O)c2ccc(O)cc2)co1 | 4.2 | – | – | – | – | – | – | 54% | 100 | –
24 | Cl.NS(=O)(=O)c1cc(C(=O)c2ccc(CN3CCOCC3)cc2)cs1 | 3.7 | 3.32 nM | 12100 | 1.18 | 70 | 9.28 | – | 73% | – | -2.2 mmHg
25 | CCCCNCc1ccc(C(=O)c2csc(S(N)(=O)=O)c2)cc1.Cl | 12 | – | – | 0.568 | 460 | 9.32 | 2400 | 95% | 68 | –
26 | COc1ccc(S(=O)(=O)c2coc(S(N)(=O)=O)c2)cc1 | 2.5 | – | – | 1.17 | – | 6.32 | – | 68% and 97% | 95 | –
27 | CNCc1ccc(C(=O)c2csc(S(N)(=O)=O)c2)cc1.Cl | 4.5 | – | – | – | – | – | – | 67% | 13 | –
28 | CC(C)CNCc1ccc(C(=O)c2csc(S(N)(=O)=O)c2)cc1.Cl | 4.8 | – | – | – | – | – | – | 87% | 77 | inactive
29 | CN(C)Cc1cc(C(=O)c2csc(S(N)(=O)=O)c2)ccc1O.Cl | 6.4 | 34.4 nM | – | – | – | – | – | 59% | – | –
30 | COc1ccc(C(=O)c2csc(S(N)(=O)=O)c2)cc1 | 3.2 | – | – | – | – | – | – | 31% | – | –
31 | NS(=O)(=O)c1cc(C(=O)c2ccc(O)cc2)cs1 | 2.5 | – | – | – | – | – | – | 83% | – | –
32 | COc1ccc(C(=O)c2coc(S(N)(=O)=O)c2)cc1 | 2 | – | – | – | – | – | – | 67% | 13 | –
33 | Cl.NS(=O)(=O)c1cc(C(=O)c2ccc(CNCc3ccccc3)cc2)cs1 | 2.4 | – | – | – | – | – | – | 81% | – | –
34 | Cc1ccc(S(=O)(=O)c2coc(S(N)(=O)=O)c2)cc1 | 4.2 | – | – | – | – | – | – | 96% | 36 | –
35 | Cl.NS(=O)(=O)c1cc(C(=O)c2cccc(CN3CCOCC3)c2)cs1 | 5 | 10.8 nM | – | 1.11 | – | 9.03 | 4800 | 90% | – | –
36 | CC(C)CN(C)Cc1cc(C(=O)c2csc(S(N)(=O)=O)c2)ccc1O.Cl | 9 | – | – | – | – | – | – | 58% | – | –
37 | CCN(CC)Cc1cc(C(=O)c2csc(S(N)(=O)=O)c2)ccc1O.Cl | 7 | 18.6 nM | – | – | – | – | – | 55% | 54 | –
38 | Cc1ccc(C(=O)c2csc(S(N)(=O)=O)c2)cc1 | 2 | – | – | – | – | – | – | 26% | – | –
39 | CCN(CC)Cc1cc(S(=O)(=O)c2coc(S(N)(=O)=O)c2)ccc1O.Cl | 10 | 4 nM | – | – | – | – | – | 82% | 58 | –
40 | CN(C)Cc1cc(S(=O)(=O)c2coc(S(N)(=O)=O)c2)ccc1O.Cl | 7 | 2.34 nM and 4.9 nM | – | – | – | – | – | 81% | 78 | –
